From ChEMBL document CHEMBL1122194, “Prodrugs of L-cysteine as liver-protective agents. 2(RS)-Methylthiazolidine-4(R)-carboxylic acid, a latent cysteine” (J Med Chem, 1982)

Assays:
Mus musculus [1] = organism: Mus musculus; experiment: Tested for Protection from Acetaminophen-Induced Liver Necrosis in Mice (18 animals) and the deaths were observed after the 48 hours due to liver necrosis; Death due to hemorrhagic necrosis of the liver; type: functional
In short: (§1)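 Male Swiss-Webster mice (18–33 g) were randomized and given acetaminophen 750 mg/kg. Protective agents or saline followed 30 min later. Deaths were counted over 48 h with food and water ad libitum, then survivors were killed by cervical dislocation. Livers were formalin-fixed and sectioned, stained with H&E and Gomori reticulum stain, and necrosis was graded 0 to 4+ by Mitchell criteria. Counts pooled up to two independent experiments.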

Mus musculus [2] = organism: Mus musculus; experiment: Tested for Protection from Acetaminophen-Induced Liver Necrosis in Mice, Number of animals(mice) with grade 4+ liver necrosis was determined after 48 hr
Mus musculus [3] = organism: Mus musculus; experiment: Tested for Protection from Acetaminophen-Induced Liver Necrosis in Mice, Number of animals(mice) with liver necrosis was determined after 0 hour; type: functional
Mus musculus [4] = organism: Mus musculus; experiment: Tested for Protection from Acetaminophen-Induced Liver Necrosis in Mice, Number of animals(mice) with liver necrosis was determined after 1 hr; type: functional
Mus musculus [5] = organism: Mus musculus; experiment: Tested for Protection from Acetaminophen-Induced Liver Necrosis in Mice, Number of animals(mice) with grade 3+ liver necrosis was determined after 48 hours
Mus musculus [6] = organism: Mus musculus; experiment: Tested for Protection from Acetaminophen-Induced Liver Necrosis in Mice (in 18 animals) and the deaths were observed after the 48 hours due to liver necrosis; type: functional; in short: as §1
Mus musculus [7] = organism: Mus musculus; experiment: Tested for Protection from Acetaminophen-Induced Liver Necrosis in Mice, necrosis was determined after 3 hour; type: functional
[8] = Lethal dose after intraperitoneal administration in mice was determined; type: toxicity, organism-based; details: mouse, in vivo, ip
Mus musculus [9] = organism: Mus musculus; experiment: Tested for 10 animals(mice) and the deaths were observed after the 48 hours due to liver necrosis; type: functional; in short: as §1
Mus musculus [10] = organism: Mus musculus; experiment: Tested for Protection from Acetaminophen-Induced Liver Necrosis in Mice, Number of animals(mice) with grade 2+ liver necrosis was determined after 48 hours
Mus musculus [11] = organism: Mus musculus; experiment: Tested for Protection from Acetaminophen-Induced Liver Necrosis in Mice (in 10 animals) and the deaths were observed after the 48 hours due to liver necrosis; type: functional; in short: as §1
Mus musculus [12] = organism: Mus musculus; experiment: Tested for 17 animals(mice) and the deaths were observed after the 48 hours due to liver necrosis; type: functional; in short: as §1
Mus musculus [13] = organism: Mus musculus; experiment: Tested for Protection from Acetaminophen-Induced Liver Necrosis in Mice (in 17 animals) and the deaths were observed after the 48 hours due to liver necrosis; type: functional; in short: as §1

Row | SMILES | No. of animals with grade 4+ liver necrosis (Mus musculus [2]) | No. of animals with liver necrosis (Mus musculus [3]) | No. of animals with grade 3+ liver necrosis (Mus musculus [5]) | further results
1 | CC(=O)Nc1ccc(O)cc1.CC1N[C@H](C(=O)O)CS1 | 1 | 17 | – | Deaths (Mus musculus [1]): 1
2 | CC(=O)N[C@@H](CS)C(=O)O.CC(=O)Nc1ccc(O)cc1 | 1 | 13 | 1 | No. of animals with liver necrosis (Mus musculus [4]): 3; Deaths (Mus musculus [6]): 1
3 | O=C(O)C1CSCN1 (configuration not stated) [TIMONACIC] | – | 9 | – | No. of animals with liver necrosis (Mus musculus [7]): 1; LD50 [8]: 164 mg/kg; Deaths (Mus musculus [9]): 3
4 | CC(=O)Nc1ccc(O)cc1.O=C(O)C1CSCN1 | 2 | 1 | 4 | No. of animals with grade 2+ liver necrosis (Mus musculus [10]): 1; Deaths (Mus musculus [11]): 4
5 | CC1N[C@H](C(=O)O)CS1 (some centres not stated) | – | 17 | – | Deaths (Mus musculus [12]): 0
6 | CC(=O)Nc1ccc(O)cc1 [ACETAMINOPHEN] | 8 | 1 | 7 | Deaths (Mus musculus [13]): 11; No. of animals with grade 2+ liver necrosis (Mus musculus [10]): 1
7 | CC(=O)N[C@@H](CS)C(=O)O [ACETYLCYSTEINE] | – | 15 | – | No. of animals with liver necrosis (Mus musculus [4]): 2; Deaths (Mus musculus [12]): 0
